Assay results from ChEMBL document CHEMBL3808334, “Synthesis and in vitro evaluation of novel triazine analogues as anticancer agents and their interaction studies with bovine serum albumin” (Eur J Med Chem, 2016).

What was measured:
Type in all cases: functional
[1] = test system: SK-MEL-28; assay: Growth inhibition of human SK-MEL-28 cells incubated for 48 hrs by sulforhodamine B assay; conditions: SK-MEL-28, 48 h
Summary of the method: (§1)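 Cells were plated at 5,000–40,000 per well according to doubling time and preincubated 24 h at 37 °C in 5% CO2; time-zero plates were then TCA-fixed. Five concentrations (10-fold or ½-log dilutions, DMSO stock) were incubated 48 h. Cells were TCA-fixed, stained with 0.4% SRB and read at 515 nm. GI50 was taken where [(Ti−Tz)/(C−Tz)]×100 = 50.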

[2] = Growth inhibition of human OVCAR8 cells assessed as cell growth at 10^-4 M incubated for 48 hrs by sulforhodamine B assay; conditions: OVCAR-8, 48 h, read-out: Activity
[3] = test system: U-251; assay: Growth inhibition of human U251 cells assessed as cell growth at 10^-6 M incubated for 48 hrs by sulforhodamine B assay; conditions: U-251, 48 h, read-out: Activity
[4] = Growth inhibition of human OVCAR4 cells assessed as cell growth at 10^-4 M incubated for 48 hrs by sulforhodamine B assay; conditions: OVCAR-4, 48 h, read-out: Activity
[5] = test system: HT-29; assay: Growth inhibition of human HT-29 cells assessed as cell growth at 10^-4 M incubated for 48 hrs by sulforhodamine B assay; conditions: HT-29, 48 h, read-out: Activity
[6] = test system: A498; assay: Growth inhibition of human A498 cells assessed as cell growth at 10 uM incubated for 48 hrs by sulforhodamine B assay; conditions: A498, 48 h, read-out: Activity
Summary of the method: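 One-dose screen at 10 µM final. Cells are plated at 5,000–40,000 per well according to doubling time and preincubated 24 h at 37 °C, 5% CO₂. Compound (DMSO stock diluted in medium with 50 µg/ml gentamicin) is then added for 48 h. Growth percent is read by sulforhodamine B staining, absorbance at 515 nm.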

[7] = test system: A498; assay: Growth inhibition of human A498 cells assessed as cell growth at 10^-7 M incubated for 48 hrs by sulforhodamine B assay; conditions: A498, 48 h, read-out: Activity
Summary of the method: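 Five-dose assay: five concentrations from 10-fold or ½-log serial dilutions. Cells are plated at 5,000–40,000 per well according to doubling time, grown 24 h, then exposed 48 h at 37 °C, 5% CO₂. Fixed with cold 50% TCA (final addition) for 60 min at 4 °C and stained with 0.4% SRB in 1% acetic acid. Bound dye is solubilized in 10 mM Tris base and read at 515 nm. GI₅₀ is where [(Ti−Tz)/(C−Tz)]×100 = 50, with a time-zero plate as Tz.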

[8] = test system: NCI-H23; assay: Growth inhibition of human NCI-H23 cells assessed as cell growth at 10^-6 M incubated for 48 hrs by sulforhodamine B assay; conditions: NCI-H23, 48 h, read-out: Activity
[9] = Growth inhibition of human HOP62 cells assessed as cell growth at 10^-7 M incubated for 48 hrs by sulforhodamine B assay; conditions: HOP-62, 48 h, read-out: Activity
[10] = Growth inhibition of human HOP92 cells assessed as cell growth at 10^-7 M incubated for 48 hrs by sulforhodamine B assay; conditions: HOP-92, 48 h, read-out: Activity
[11] = test system: NCI-H226; assay: Growth inhibition of human NCI-H226 cells assessed as cell growth at 10^-5 M incubated for 48 hrs by sulforhodamine B assay; conditions: NCI-H226, 48 h, read-out: Activity
[12] = Growth inhibition of human HCT15 cells assessed as cell growth at 10 uM incubated for 48 hrs by sulforhodamine B assay; conditions: HCT-15, 48 h, read-out: Activity
Summary of the method: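 Primary screen at one dose (10 µM) across 60 human cancer cell lines. Readout was growth percent relative to untreated control and time-zero.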

[13] = Growth inhibition of human HCC2998 cells incubated for 48 hrs by sulforhodamine B assay; conditions: HCC 2998, 48 h
Summary of the method: (§2)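 Cells seeded at 5,000–40,000/well according to doubling time and preincubated 24 h at 37 °C, 5% CO2. Time-zero plates were TCA-fixed. DMSO concentrate was diluted in medium with 50 µg/ml gentamicin to give five concentrations (10-fold or ½ log steps), then exposed 48 h. Cells were TCA-fixed, stained with 0.4% SRB and read at 515 nm. Percent growth was taken against time-zero and control; GI50, TGI and LC50 derived.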

[14] = Growth inhibition of human OVCAR4 cells assessed as cell growth at 10^-6 M incubated for 48 hrs by sulforhodamine B assay; conditions: OVCAR-4, 48 h, read-out: Activity
[15] = test system: CCRF-CEM; assay: Growth inhibition of human CCRF-CEM cells assessed as cell growth at 10^-5 M incubated for 48 hrs by sulforhodamine B assay; conditions: read-out: Activity
Summary of the method: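 Leukemia line in the five-dose format: five concentrations from 10-fold or ½-log serial dilutions. Plated at 5,000–40,000 cells per well, preincubated 24 h, then compound added for 48 h at 37 °C, 5% CO₂. Sulforhodamine B absorbance read at 515 nm. Growth is computed against time-zero (Tz) and control (C) readings; GI₅₀ is where [(Ti−Tz)/(C−Tz)]×100 = 50.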

[16] = Growth inhibition of human COLO205 cells assessed as cell growth at 10^-8 M incubated for 48 hrs by sulforhodamine B assay; conditions: COLO 205, 48 h, read-out: Activity; summary of the method: as §2
[17] = Growth inhibition of human Caki1 cells assessed as cell growth at 10^-7 M incubated for 48 hrs by sulforhodamine B assay; conditions: CAKI-1, 48 h, read-out: Activity; summary of the method: as §2
[18] = Growth inhibition of human HCT15 cells incubated for 48 hrs by sulforhodamine B assay; conditions: HCT-15, 48 h; summary of the method: as §2
[19] = test system: NCI-H226; assay: Growth inhibition of human NCI-H226 cells assessed as cell growth at 10^-7 M incubated for 48 hrs by sulforhodamine B assay; conditions: NCI-H226, 48 h, read-out: Activity
[20] = Growth inhibition of human RXF393 cells incubated for 48 hrs by sulforhodamine B assay; conditions: RXF 393, 48 h; summary of the method: as §1
[21] = Growth inhibition of human SNB75 cells assessed as cell growth at 10^-4 M incubated for 48 hrs by sulforhodamine B assay; conditions: SNB-75, 48 h, read-out: Activity
[22] = test system: KM12; assay: Growth inhibition of human KM12 cells incubated for 48 hrs by sulforhodamine B assay; conditions: KM12, 48 h; summary of the method: as §1
[23] = read-out: LC50 (the source's name)
[24] = read-out: pLC50 (the source's name) (converted)

## c1ccc(-c2nc(Nc3ccc(-c4nc5ccccc5[nH]4)cc3)nc(N3CCOCC3)n2)cc1
[1]; read-out: GI50
  GI50: 1.56 µM
[1]; [23]
  CC50: 6.12 µM
[1]; read-out: TGI
  TGI: 3.09 µM
[1]; read-out: pGI50 (converted)
  GI50: 1.55 µM
[1]; [24]
  CC50: 6.17 µM
[1]; read-out: pTGI (converted)
  TGI: 3.09 µM
[2]
  growth at 100 µM: -61%
[3]
  growth at 1 µM: 28%
[4]
  growth at 100 µM: -98%
[5]
  growth at 100 µM: -76%
[6]
  growth at 10 µM: -83.4%
[7]
  growth at 0.1 µM: 84%
[8]
  growth at 1 µM: 93%
[9]
  growth at 0.1 µM: 93%
[10]
  growth at 0.1 µM: 107%
[11]
  growth at 10 µM: -60%
[12]
  growth at 10 µM: -68.9%
[13]; read-out: GI50
  GI50: 1.9 µM
[13]; read-out: TGI
  TGI: 3.99 µM
[13]; read-out: pGI50 (converted)
  GI50: 1.91 µM
[13]; read-out: pTGI (converted)
  TGI: 3.98 µM
[14]
  growth at 1 µM: 93%
[15]
  growth at 10 µM: -33%
[16]
  growth at 0.01 µM: 100%
[17]
  growth at 0.1 µM: 86%
[18]; read-out: GI50
  GI50: 0.343 µM
[18]; read-out: TGI
  TGI: 1.54 µM
[18]; read-out: pGI50 (converted)
  GI50: 0.347 µM
[18]; read-out: pTGI (converted)
  TGI: 1.55 µM
[19]
  growth at 0.1 µM: 120%
[20]; read-out: GI50
  GI50: 0.501 µM
[20]; [23]
  CC50: 7.24 µM
[20]; read-out: TGI
  TGI: 2.12 µM
[20]; read-out: pGI50 (converted)
  GI50: 0.501 µM
[20]; [24]
  CC50: 7.24 µM
[20]; read-out: pTGI (converted)
  TGI: 2.14 µM
[21]
  growth at 100 µM: -90%
[22]; read-out: GI50
  GI50: 1.62 µM
[22]; [23]
  CC50: 6.3 µM
[22]; read-out: TGI
  TGI: 3.19 µM
[22]; read-out: pGI50 (converted)
  GI50: 1.62 µM
[22]; [24]
  CC50: 6.31 µM
[22]; read-out: pTGI (converted)
  TGI: 3.16 µM

## Fc1ccc(-c2nc(Nc3ccc(-c4nc5ccccc5[nH]4)cc3)nc(N3CCOCC3)n2)cc1
[1]; read-out: GI50
  GI50: 1.8 µM
[1]; [23]
  CC50: > 100 µM
[1]; read-out: TGI
  TGI: 4.28 µM
[1]; read-out: pGI50 (converted)
  GI50: 1.78 µM
[1]; [24]
  CC50: > 100 µM
[1]; read-out: pTGI (converted)
  TGI: 4.27 µM
[2]
  growth at 100 µM: -44%
[3]
  growth at 1 µM: 70%
[4]
  growth at 100 µM: -23%
[5]
  growth at 100 µM: -43%
[6]
  growth at 10 µM: -32.1%
[7]
  growth at 0.1 µM: 83%
[8]
  growth at 1 µM: 85%
[9]
  growth at 0.1 µM: 97%
[10]
  growth at 0.1 µM: 104%
[11]
  growth at 10 µM: -8%
[12]
  growth at 10 µM: -62.2%
[13]; read-out: GI50
  GI50: 3.09 µM
[13]; [23]
  CC50: > 100 µM
[13]; read-out: TGI
  TGI: > 100 µM
[13]; read-out: pGI50 (converted)
  GI50: 3.09 µM
[13]; [24]
  CC50: > 100 µM
[13]; read-out: pTGI (converted)
  TGI: > 100 µM
[14]
  growth at 1 µM: 96%
[15]
  growth at 10 µM: 7%
[16]
  growth at 0.01 µM: 100%
[17]
  growth at 0.1 µM: 97%
[18]; read-out: GI50
  GI50: 1.67 µM
[18]; [23]
  CC50: > 100 µM
[18]; read-out: TGI
  TGI: 4.78 µM
[18]; read-out: pGI50 (converted)
  GI50: 1.66 µM
[18]; [24]
  CC50: > 100 µM
[18]; read-out: pTGI (converted)
  TGI: 4.79 µM
[19]
  growth at 0.1 µM: 111%
[20]; read-out: GI50
  GI50: 0.459 µM
[20]; [23]
  CC50: > 100 µM
[20]; read-out: TGI
  TGI: 2.51 µM
[20]; read-out: pGI50 (converted)
  GI50: 0.457 µM
[20]; [24]
  CC50: > 100 µM
[20]; read-out: pTGI (converted)
  TGI: 2.51 µM
[21]
  growth at 100 µM: -33%
[22]; read-out: GI50
  GI50: 2.06 µM
[22]; [23]
  CC50: > 100 µM
[22]; read-out: TGI
  TGI: 5.69 µM
[22]; read-out: pGI50 (converted)
  GI50: 2.04 µM
[22]; [24]
  CC50: > 100 µM
[22]; read-out: pTGI (converted)
  TGI: 5.62 µM
